Rows were chosen to be rich in hits. Some 1.5% of all compounds tested hit in one or more screens of this group.
APJ antag – antagonists of human APJ apelin receptor | inhibition, % at 20 µM | 330,000 compounds, 0.32% hits | CHO-K1 APJ beta-arrestin complementation, luminescence | AID 2521;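 active = inhibition above about 40% at 20 µM, limit read from the data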;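 also: cells challenged with 10 nM apelin-13 agonist together with compound; plate controls were apelin-13 plus DMSO wells for no effect and DMSO wells lacking apelin-13 for full effect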
EBI2 antag – blocks human EBI2 receptor beta-arrestin signaling; P32249; EBI2 beta-arrestin recruitment, luminescence, 7a,25-OHC stimulated; inhibition, % at 5 µM; AID 651636; 360,000 compounds, 0.81% hits; in the data active = inhibition above about 38%;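 also: enzyme fragment complementation signal reports receptor beta-arrestin coupling in cells; 0% = agonist plus DMSO wells and 100% = wells without agonist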
CCR6 antagonist – CCR6 (human) receptor antagonism. P51684. CHO-K1 CCR6 PathHunter beta-arrestin, luminescence, CCL20-stimulated. inhibition, % at 20 µM. 340,000 compounds, 0.49% hits. AID 493098;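 active = compounds whose inhibition of the agonist-driven luminescence signal at 20 µM reaches about 50%, limit read from the data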;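 also: cells stimulated with CCL20 at 14 nM final; plate controls were DMSO with CCL20 for no effect and DMSO without agonist for full effect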
APJ agonist – APJ receptor agonism. P35414. CHO-K1 APJ PathHunter beta-arrestin, luminescence; 0% DMSO wells, 100% apelin. activation, % at 20 µM. 330,000 compounds, 0.11% hits. AID 2520;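 active = activation more than six SD over the plate average, tested at 20 µM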;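 also: 0% = DMSO alone and 100% = apelin-13 at 10 nM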
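Assay system: engineered CHO-K1 APJ arrestin reporter cells; Amount: 1000 CHO-K1 reporter cells seeded per well; Dosing: one dose, 20 µM compound, 1% DMSO; Times: compound stimulation 90 min at 25 °C, detection 60 min; Measured by: luminescent beta-gal fragment complementation, chemiluminescent substrate; Read-out: APJ–arrestin association signal; Controls: DMSO vs Apelin-13 10 nM.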
CXCR6 inh – blocks human CXCR6 beta-arrestin recruitment | O00574 | CHO-K1 PathHunter CXCR6 beta-arrestin, luminescence | inhibition, % at 20 µM | 360,000 compounds, 0.36% hits | AID 602244; in the data active = inhibition above about 34%, passing the limit was not always enough;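 also: antagonist mode with CXCL16 agonist at 10 nM final; 0% = 10 nM CXCL16 with DMSO and 100% = unstimulated wells without agonist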
Target sequence (O00574 whole entry, looked up): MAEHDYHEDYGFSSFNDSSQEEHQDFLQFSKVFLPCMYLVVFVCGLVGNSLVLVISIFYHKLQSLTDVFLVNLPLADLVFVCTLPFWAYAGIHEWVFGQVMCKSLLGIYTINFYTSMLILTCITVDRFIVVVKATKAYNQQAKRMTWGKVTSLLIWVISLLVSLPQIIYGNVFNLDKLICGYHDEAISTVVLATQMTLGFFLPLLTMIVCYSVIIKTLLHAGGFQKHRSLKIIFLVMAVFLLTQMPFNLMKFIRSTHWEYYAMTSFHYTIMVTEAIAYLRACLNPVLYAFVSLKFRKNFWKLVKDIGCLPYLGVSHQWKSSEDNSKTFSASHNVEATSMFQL
hiPSC survival – hiPSC single-cell survival enhancement | survival enhancement, % at 20 µM | ATPlite luminescence; 100% = ROCK inhibitor wells, 0% = DMSO | 360,000 compounds, 0.044% hits; in the data active = survival enhancement above about 18%;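 also: cells exposed to compounds for 16 hours before the ATP read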
APJ antag confirm – APJ receptor antagonism confirmation. shares compounds with APJ antag. APJ beta-arrestin recruitment, luminescence, antagonist mode. inhibition, % at 20 µM. 950 compounds, 66% hits. AID 2766; in the data active = inhibition above about 50%
* hit, by the source's call.

O=C1C2C3CCCC3=C3CCCC3C2C(=O)N1c1cccc(Cl)c1 (stereo not drawn) was read as APJ antag 44.4*, EBI2 antag 2.6, CCR6 antagonist -7.3, APJ agonist -0.5, CXCR6 inh -4.6, hiPSC survival 0.0 and APJ antag confirm 21.9.
For COc1ccccc1CN1C(=NC(=O)CCC2CCCC2)SC2CS(=O)(=O)CC21 (stereo not drawn) the results were APJ antag 47.5*, EBI2 antag -4.9, CCR6 antagonist 7.8, APJ agonist -2.5, CXCR6 inh -7.0, hiPSC survival 0.0 and APJ antag confirm 2.2.
For Cc1ccc(NC(=S)NCC2CCCO2)cc1 (stereo not drawn) the results were APJ antag 45.3*, EBI2 antag -11.8, CCR6 antagonist 11.5, APJ agonist -2.3, CXCR6 inh -1.4, hiPSC survival -2.1 and APJ antag confirm 19.9.
Screening Cc1ccc(C(=O)Nc2cc(C)nn2CCC#N)cc1 returned APJ antag 7.1, EBI2 antag 4.8, CCR6 antagonist -2.9, APJ agonist -3.6, CXCR6 inh 0.9 and hiPSC survival -0.5.
For CCOC(=O)C1=C2NC(=O)c3ccccc3N2C(=O)C1 the results were APJ antag 53.4*, EBI2 antag 9.6, CCR6 antagonist 69.4*, APJ agonist -1.8, CXCR6 inh 15.6, hiPSC survival 0.1 and APJ antag confirm 134.2*.
COc1cccc(/C=C/c2ccc3cccc(O)c3n2)c1OC was read as APJ antag 53.9*, EBI2 antag 22.6, CCR6 antagonist 50.3*, APJ agonist -7.5, CXCR6 inh 36.7, hiPSC survival -0.5 and APJ antag confirm 79.2*.
`CCOC(=O)C1=C(N)N(c2ccccc2Oc2ccccc2)C(=O)C1` gave APJ antag 8.8, EBI2 antag -3.5, CCR6 antagonist 12.2, APJ agonist 0.1, CXCR6 inh 30.5 and hiPSC survival -0.9.
COc1cccc(NC(=O)C(=O)NCCCN2CCCC2=O)c1 was read as APJ antag 0.8, EBI2 antag -8.7, CCR6 antagonist 0.6, APJ agonist 9.2, CXCR6 inh -1.1 and hiPSC survival -0.4.
For CCCCCC1CCC(c2n[nH]c(=S)n2C)CC1 (stereo not drawn) the results were APJ antag 40.6*, EBI2 antag 34.2, CCR6 antagonist 42.5, APJ agonist -7.5, CXCR6 inh 32.0, hiPSC survival 0.3 and APJ antag confirm 78.2*.
COc1cccc(/C=C/c2ccc3cccc(O)c3n2)c1 was read as APJ antag 45.3*, EBI2 antag 35.5, CCR6 antagonist 62.3*, APJ agonist -10.6, CXCR6 inh 34.8, hiPSC survival -0.7 and APJ antag confirm 88.3*.
CC1(C)S[C@@H]2C(C(=O)OCc3ccccc3)NC(=O)N2C1C(=O)OCc1ccccc1 (stereo partly drawn) was read as APJ antag -3.2, EBI2 antag 2.7, CCR6 antagonist 17.8, APJ agonist -2.6, CXCR6 inh -3.3 and hiPSC survival -2.8.
COc1ccccc1Oc1cc(-n2nc(C)cc2C)ncn1 was read as APJ antag 54.3*, EBI2 antag 2.9, CCR6 antagonist -3.2, APJ agonist -0.8, CXCR6 inh -0.4, hiPSC survival -0.3 and APJ antag confirm 9.4.
For CSc1ccc(C(=O)N2CCC(CCC(=O)NCc3ccc(F)cc3)CC2)cc1 the results were APJ antag 6.7, EBI2 antag 13.5, CCR6 antagonist -8.1, APJ agonist -2.2, CXCR6 inh 1.3 and hiPSC survival -0.6.
For N#CCOC(=O)[C@H](Cc1c[nH]c2ccccc12)NS(=O)(=O)c1ccc(Cl)cc1 the results were APJ antag 4.1, EBI2 antag 4.5, CCR6 antagonist -23.3, APJ agonist 1.0, CXCR6 inh -16.6 and hiPSC survival 0.3.
For Cc1ccc2c(CC(=O)N3CCN(S(=O)(=O)c4ccccc4)CC3)coc2c1 the results were APJ antag 22.9, EBI2 antag 24.4, CCR6 antagonist -6.3, APJ agonist -3.6, CXCR6 inh -3.2 and hiPSC survival -0.2.
Cc1nn(CCC(=O)NNC(=S)Nc2ccc([N+](=O)[O-])cc2)c(C)c1[N+](=O)[O-] was read as APJ antag 48.9*, EBI2 antag 7.0, CCR6 antagonist 30.3, APJ agonist -6.3, CXCR6 inh 32.8, hiPSC survival 1.5 and APJ antag confirm 87.4*.

From PubChem BioAssay
